From PubChem
KCNK9 inh: human KCNK9 channel inhibition; Q9NPC2; HEK293 KCNK9, FluxOR thallium flux fluorescence; stronger effect = lower value; B-score at 10 µM; 310,000 compounds, 1.2% hits; AID 488922;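 active = ratio B-score over 3 SD below the library mean, with starting fluorescence within 5 SD of its mean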;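 also: negative B-score means less thallium flux so channel inhibition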
Cl transport mod: KCC2 (human) Cl- transport modulation | Q9H2X9 | KCC2 cells, thallium flux FluoZin-2 fluorescence | B-score of Tl+ flux slope (higher = more flux/activation; lower = inhibition) at 10 µM | 190,000 compounds, 2.2% hits;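 active = thallium flux slope and its plate-corrected score both differing from the plate sample mean at a set confidence after two filtering rounds, in either direction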;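 also: slope of fluorescence scaled to starting intensity during 10 to 20 s after thallium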
KCNK3 block: human KCNK3 channel inhibition, primary screen; O14649; 340,000 compounds, 0.84% hits; CHO-KCNK3 thallium flux, FluxOR fluorescence; stronger effect = lower value; AID 602410; B-score at 10 µM;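 active = B-score under library mean minus 4 SD, starting fluorescence ratio at most library mean plus 5 SD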;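 also: more negative B-score means stronger inhibition of thallium flux through KCNK3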
KCNQ1 pot: human KCNQ1 channel potentiation or activation | AID 2648 | B-score at 10 µM | 310,000 compounds, 0.35% hits | CHO-K1 KCNQ1, thallium flux FluxOR fluorescence; stronger effect = higher value;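 active = fluorescence ratio B-score, a plate-corrected score, at least three library SD, with initial intensity B-score within 5 SD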
Target sequence (P51787 whole entry, looked up): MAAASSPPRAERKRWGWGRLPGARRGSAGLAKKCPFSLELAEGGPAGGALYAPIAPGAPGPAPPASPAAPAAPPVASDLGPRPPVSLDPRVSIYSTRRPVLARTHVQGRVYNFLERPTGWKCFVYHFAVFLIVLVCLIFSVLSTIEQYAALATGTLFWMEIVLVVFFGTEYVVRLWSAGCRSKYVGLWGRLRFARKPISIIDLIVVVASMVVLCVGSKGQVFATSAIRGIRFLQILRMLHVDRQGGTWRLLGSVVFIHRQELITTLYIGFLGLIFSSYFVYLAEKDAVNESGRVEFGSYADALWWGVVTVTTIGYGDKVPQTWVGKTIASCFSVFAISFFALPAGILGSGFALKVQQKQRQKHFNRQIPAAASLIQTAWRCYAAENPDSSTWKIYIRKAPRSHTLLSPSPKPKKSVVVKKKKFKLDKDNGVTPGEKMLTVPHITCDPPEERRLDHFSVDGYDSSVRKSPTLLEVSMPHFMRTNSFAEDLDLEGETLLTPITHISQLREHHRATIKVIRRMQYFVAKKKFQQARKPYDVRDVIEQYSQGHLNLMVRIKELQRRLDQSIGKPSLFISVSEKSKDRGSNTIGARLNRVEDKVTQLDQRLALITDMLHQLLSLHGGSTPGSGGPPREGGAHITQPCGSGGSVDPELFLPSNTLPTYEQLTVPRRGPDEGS
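assay system = KCNQ1-transfected CHO-K1 cells | medium = assay buffer with matched DMSO | probe or stimulus = depolarizing K+/Tl+ stimulus, K2SO4 and Tl2SO4 each 12.5 mM in 5x stock | dosing = single dose | incubation = dye 90 min, compound 20 min, room temperature | detection = kinetic FluxOR fluorescence, 10 s baseline plus 110 s post-stimulus | evaluation = ratio B score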
hERG protect: hERG (human) protection from proarrhythmic block; 310,000 compounds, 0.51% hits; activation (rescue from dofetilide block), less the hit threshold, % at 10 µM; CHO-hERG, FluxOR thallium flux, dofetilide IC70 present; Q12809;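 active = activation above the mean of controls blocked by dofetilide plus 5 SD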;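 also: thallium influx through hERG after potassium depolarization seen as dye fluorescence rise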
KCNQ1 inh: inhibitors of human KCNQ1 potassium channel; 310,000 compounds, 1.3% hits; AID 2642; CHO-K1 KCNQ1, FluxOR thallium flux fluorescence; stronger effect = higher value; P51787; B-score at 10 µM;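 active = compounds whose thallium flux B-score, printed positive for inhibition, exceeds three library SD while starting fluorescence stays within three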;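 also: channel opened by potassium depolarization with thallium stimulus after 20 min compound exposure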
KCC2 sec1: KCC2 (human) modulation, secondary assay. shares compounds with Cl transport mod. HEK293-KCC2, thallium flux, FluoZin2 fluorescence; stronger effect = higher value. normalised thallium flux (F/F0 slope) at 10 µM. 3,700 compounds, 15% hits;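 active = thallium flux slope above the same plate's solvent-only control mean plus 3 SD; inconclusive = the two replicate wells disagree; inactive = no significant difference from solvent-only control wells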
KCC2 bumet counter: bumetanide-insensitive thallium flux in KCC2 cells with ouabain, counter-screen. AID 1714. 3,700 compounds, 49% hits. HEK293-KCC2 + bumetanide/ouabain, thallium flux FluoZin2; stronger effect = higher value. shares compounds with Cl transport mod. normalized thallium flux at 10 µM;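 active = thallium entry rate above the same plate's blocked-transporter control wells by more than 3 SD; inconclusive = the two repeat wells disagree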;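 also: raw slope of fluorescence over initial fluorescence between 10 and 20 s after thallium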
KCC2 secondary2: confirmation of human KCC2 transport modulators | shares compounds with Cl transport mod | HEK293-KCC2, thallium flux FluoZin2 fluorescence; actives lie on both sides; F/F0 rise rate, 10–20 s post-thallium | normalized thallium flux at 10 µM | 3,700 compounds, 23% hits | AID 1715;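 active = thallium flux slope more than 3 SD above or below the plate's solvent-only control mean, mostly below; inconclusive = the two repeat wells disagreed; inactive = no significant shift from solvent-only controls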;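 also: raw slope with 0.1% DMSO as baseline and bumetanide as block control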
HEK293 Tl flux: parental HEK flux effect, counter-screen. shares compounds with Cl transport mod. HEK293 parental cells, thallium flux FluoZin2, ouabain; baseline-ratio fluorescence slope, 10–20 s after thallium. thallium flux rate (normalised fluorescence) at 10 µM. 3,700 compounds, 46% hits. AID 1716;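 active = thallium flux rate significantly above the same plate's solvent-only control wells, beyond their mean plus 3 SD; inconclusive = the two replicate wells gave conflicting results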
KCC2 retest ouab: KCC2 (human) modulation, ouabain retest. raw Tl+ flux slope (below DMSO = inhibition, above = activation) at 10 µM. shares compounds with Cl transport mod. 3,700 compounds, 48% hits. HEK293-KCC2, thallium flux FluoZin2 fluorescence; bidirectional: low = inhibitor, high = activator;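 active = thallium flux slope beyond 3 SD from same-plate DMSO control mean in most replicates, usually higher, sometimes lower; inconclusive = repeat tests gave conflicting results; inactive = no significant difference from controls in most replicates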;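 also: slope of initial-normalized fluorescence between seconds 10 and 20 after thallium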
HEK293 Tl flux2: acts in parental HEK cells, second KCC2 counter-screen; shares compounds with Cl transport mod; HEK293 parental, thallium flux FluoZin-2 fluorescence slope; thallium flux slope at 10 µM; 3,700 compounds, 33% hits; AID 1718;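 active = thallium flux slope above the same plate's solvent-control mean plus 3 SD in both duplicate wells; inconclusive = duplicate wells that disagreed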;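 also: run without ouabain in cells lacking the KCC2 cotransporter; slope of fluorescence scaled to its starting value between 10 and 20 s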
* marks the source's active call; other numbers are inactive results; i = inactive; ? = inconclusive; nt = no result shown. The list is not random: actives were taken first. Their share in the collection is about 4.1%.

SMILES	KCNK9 inh	Cl transport mod	KCNK3 block	KCNQ1 pot	hERG protect	KCNQ1 inh	KCC2 sec1	KCC2 bumet counter	KCC2 secondary2	HEK293 Tl flux	KCC2 retest ouab	HEK293 Tl flux2
O=C(CN1C(=O)c2cccc([N+](=O)[O-])c2C1=O)N1CCN(S(=O)(=O)c2ccccc2)CC1	nt	nt	i	nt	nt	nt	nt	nt	nt	nt	nt	nt
CC1CCN(S(=O)(=O)c2cc3c4c(c2)CCN4C(=O)CC3)CC1	i	nt	i	i	-6	i	nt	nt	nt	nt	nt	nt
O=C(Nc1ccccc1N1CCOCC1)c1cc(-c2ccncc2)nc2ccccc12	i	0.25	i	i	-10	i	nt	nt	nt	nt	nt	nt
O=C(Nc1nnc(COc2ccccc2F)s1)Nc1ccccc1F	i	2.6*	i	i	-3	i	0.0086	0.0054	0.032	0.0078	0.022	0.01
O=C(CSc1ccc(-c2ccc(F)cc2)nn1)N1CCCc2ccccc21	i	-3.7*	i	i	-5	i	0.0059	0.0038	0.02*	?	0.013*	0.0092
CCN1CCN(C(c2ccccc2)c2nnnn2Cc2ccc3c(c2)OCO3)CC1 (stereo not given)	i	1.8	i	i	-12	i	nt	nt	nt	nt	nt	nt
CCNc1nc(NC(N)=S)nc(NC(C)(C)C)n1	i	0.68	i	i	-10	i	nt	nt	nt	nt	nt	nt
COc1ccc(-n2c(SCC(=O)/C(C#N)=C(\C)N)nc3ccccc3c2=O)cc1OC	i	-0.23	i	i	-8	i	nt	nt	nt	nt	nt	nt
Cc1ccc(NC(=O)C(Nc2ccccc2)c2ccccc2)cc1 (stereo not given)	i	-0.056	i	i	-9	i	nt	nt	nt	nt	nt	nt
COc1ccc(Cl)cc1S(=O)(=O)N1CCC(C(=O)NCc2ccco2)CC1	i	nt	i	i	-10	i	nt	nt	nt	nt	nt	nt
CCn1c(NN)nc2sc3c(c2c1=O)CCC3	nt	6*	i	nt	nt	nt	0.014*	0.019*	0.035	0.018*	0.03*	?
Cc1ccc(-c2n[nH]c(=S)c3ccccc23)cc1	i	8.9*	i	i	-10	i	0.0092	0.025*	0.029	0.0097*	?	0.0095
O=C(NNC(=O)c1ccccc1F)c1cccc(S(=O)(=O)N2CCc3ccccc32)c1	nt	nt	i	nt	nt	nt	nt	nt	nt	nt	nt	nt
Cc1csc(NC(=O)C2CC(=O)N(Cc3ccco3)C2)n1 (stereo not given)	i	2.8*	i	i	-4	i	0.0058	0.0046	0.03	0.0078	0.019	0.0098
Cc1ccccc1C(=O)NC1CCN(CC(=O)Nc2ccccc2Cl)CC1	i	nt	i	i	-6	i	nt	nt	nt	nt	nt	nt
S=C(N/N=C/c1cccc2ccccc12)Nc1cccc(Cl)c1	i	3.4*	i	8*	5.3*	i	0.0089	0.0069	0.029	0.012*	0.029*	0.01
O=C1CN(C(=O)COC(=O)CCC(=O)c2ccc3c(c2)OCCO3)c2ccccc2N1	i	-4.4*	i	i	-8	i	0.0073	0.005	0.024*	0.0078	0.017	0.01
Cc1ccc(-n2cccc2/C=N/n2cnnc2)cc1Cl	i	nt	i	i	-6	i	0.019	0.0046	0.027	0.0067	0.015	0.0096
N#Cc1c(C#N)c(SSc2c(C#N)c(C#N)c(N)n2-c2ccccc2)n(-c2ccccc2)c1N	nt	nt	i	nt	nt	nt	nt	nt	nt	nt	nt	nt
O=C(O)CCn1c(-c2ccccc2)cc2ccccc21	i	-6.4*	i	i	-10	i	0.0066	0.007	0.028	0.007	0.013*	0.0096
CCc1ccc2[nH]c3nc(N/N=C/c4ccc(O)cc4O)nnc3c2c1	i	nt	i	i	-12	i	nt	nt	nt	nt	nt	nt
Cc1ccc(NC(=O)CSc2nccn2Cc2ccccc2)cc1C	i	-3.1*	i	i	-11	i	?	0.0042	0.029	0.0053*	0.02*	0.0092
Cc1cc(C)cc(NC(=S)N=Nc2c(O)n(C)c3ccc(S(=O)(=O)N4CCOCC4)cc23)c1	i	6.7*	i	i	-5	i	0.0068	0.018*	?	0.025*	0.027*	0.017*
COc1ccccc1NC(=O)CSc1nnc(Cc2ccccc2)o1	i	-2.1	i	i	-5	i	nt	nt	nt	nt	nt	nt
Cc1ccccc1C(=O)NCC(=O)OC(C)C(=O)NC(C)CCc1ccccc1 (stereo not given)	nt	nt	i	nt	nt	nt	nt	nt	nt	nt	nt	nt
SMILES	KCNK9 inh	Cl transport mod	KCNK3 block	KCNQ1 pot	hERG protect	KCNQ1 inh	KCC2 sec1	KCC2 bumet counter	KCC2 secondary2	HEK293 Tl flux	KCC2 retest ouab	HEK293 Tl flux2
C/C(=N\NC(=O)c1cccc(Br)c1)c1cccnc1	i	nt	i	i	-8	i	nt	nt	nt	nt	nt	nt
Cc1ccc(NC(=O)CN2CCC(NC(=O)c3ccccc3F)CC2)cc1C	i	nt	i	i	-6	i	nt	nt	nt	nt	nt	nt
OC(COCc1ccco1)CN1CCN(C(c2ccccc2)c2ccccc2)CC1 (stereo not given)	i	nt	i	i	-13	i	nt	nt	nt	nt	nt	nt
Cc1cccc(NC(=S)NC(=O)c2ccc(Br)o2)c1C	i	71*	i	i	46*	i	0.05*	0.1*	0.054*	0.14*	0.12*	0.057*
Oc1c(Cl)cc(Cl)cc1/C=N/NC(=S)NC1CC2C=CC1C2 (stereo not given)	i	9.2*	i	i	-10	i	0.0083	0.017*	0.028	0.011*	?	0.0097
COc1ccc(C(C)(C)C)cc1NC(=O)COC(=O)c1nc2nccc(C)n2n1	nt	nt	i	nt	nt	nt	nt	nt	nt	nt	nt	nt
